Measurements from ChEMBL document CHEMBL5260794, “Synthesis and biological evaluation of a new class of benzothiazines as neuroprotective agents” (Eur J Med Chem, 2017).
The source made the active and inactive calls. The calls are words filed in the database; no cut-off is given here.

Columns and labels:
[1] = species: Rattus norvegicus; assay: Neuroprotective activity against oxygen glucose deprivation/reperfusion-induced Wistar rat cortical brain assessed as reduction in LDH release by measuring minimal effective concentration; format: functional
How it was run: (§1)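 Male Wistar rat cortical slices (400 μm) in oxygenated ACSF, pH 7.4, 1 h at room temperature, then 30 min at 37 °C. OGD for 30 min in glucose-free ACSF with 11 mM sucrose under 95% N₂/5% CO₂. Compound added in the reoxygenation buffer. Glutamate and LDH release measured. Mean ± SEM of at least four experiments, ANOVA with Dunnett test.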

[2] = test system: SH-SY5Y; assay: Neuroprotective activity against glutamate-induced toxicity in human SH-SY5Y cells assessed as reduction in ROS production at 10 uM measured after 24 hrs by DCFH-DA staining based assay relative to control; format: functional; parameters: scale not given: the % may be the effect or the level left
How it was run: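 SH-SY5Y cells loaded with DCFH-DA (5 μM, 30 min) and washed before treatment. Pretreated 1 h with compound (0.1-10 μM), then glutamate 50 mM. Fluorescence (ex 485/em 535 nm) read at 1 h or 24 h and expressed as % inhibition of glutamate-induced ROS. 4 independent experiments.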

[3] = test system: SH-SY5Y; assay: Neuroprotective activity against 6-OHDA-induced toxicity in human SH-SY5Y cells assessed as reduction in condensed and fragmented nuclei at 10 uM pretreated for 1 hr followed by 6-OHDA challenge measured after 2 hrs by DAPI staining based assay relative to control; format: functional; parameters: scale not given: the % may be the effect or the level left; conditions: time 3 hrs
How it was run: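 DAPI staining of SH-SY5Y cells pretreated 1 h with compound at 10 μM, then given 6-OHDA 55 μM for 2 h. Condensed or fragmented nuclei scored as apoptotic. Mean ± SEM of 4 independent experiments.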

[4] = species: Rattus norvegicus; assay: Inhibition of transient voltage-dependent sodium current in Wistar rat brain piriform cortex layer at 50 uM by whole cell patch clamp method relative to control; format: functional
[5] = test system: SH-SY5Y; assay: Neuroprotective activity against glutamate-induced toxicity in human SH-SY5Y cells assessed as reduction in condensed and fragmented nuclei at 10 uM pretreated for 1 hr followed by glutamate challenge measured after 24 hrs by DAPI staining based assay (reference value: 16.9 +/- 1.5%); format: functional, cell-based; conditions: time 25.0 hrs
How it was run: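 Cells pretreated 1 h with compound (0.1-10 μM), then glutamate 50 mM for 24 h. DAPI staining; cells with condensed or fragmented nuclei scored as apoptotic, reported as percentage. Mean ± SEM of 4 independent experiments.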

[6] = test system: SH-SY5Y; assay: Neuroprotective activity against 6-OHDA-induced toxicity in human SH-SY5Y cells assessed as reduction in ROS production at 0.1 uM pretreated for 1 hr followed by 6-OHDA challenge measured after 2 hrs by DCFH-DA staining based assay; format: functional, cell-based; conditions: time 3.0 hrs
[7] = test system: SH-SY5Y; assay: Neuroprotective activity against 6-OHDA-induced toxicity in human SH-SY5Y cells assessed as cell viability at 0.1 uM pretreated for 1 hr followed by 6-OHDA challenge measured after 2 hrs by MTT assay; format: functional, cell-based; conditions: time 3.0 hrs
[8] = Cytotoxicity against human SH-SY5Y cells assessed as cell viability at 10 uM measured after 24 hrs by MTT assay; format: toxicity, cell-based
How it was run: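 SH-SY5Y cells (RPMI 1640, 10% FBS, 37 °C, 5% CO₂, exponential growth) seeded 8 x 10⁴ cells/mL and left to attach 24 h, then exposed to compound alone for 24 h. MTT viability read. Morphology graded 0-4 on the USP 28 scale under phase contrast. Compound diluted from DMSO stock in PBS, final DMSO <0.01%.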

[9] = species: Rattus norvegicus; assay: Neuroprotective activity against oxygen glucose deprivation/reperfusion-induced Wistar rat cortical brain assessed as concentration required to reduce glutamate release by measuring efficacy window; format: functional; how it was run: as §1
[10] = test system: SH-SY5Y; assay: Neuroprotective activity against 6-OHDA-induced toxicity in human SH-SY5Y cells assessed as increase in cell viability at 10 uM pretreated for 1 hr followed by 6-OHDA challenge measured after 2 hrs by MTT assay; format: functional, cell-based; conditions: time 3.0 hrs
How it was run: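 SH-SY5Y cells attached 24 h, then pretreated 1 h with compound (0.1-10 μM) and challenged with 6-OHDA 55 μM for 2 h. 6-OHDA made fresh in nitrogen-gassed 5 μM ascorbic acid, and controls received medium with ascorbic acid. Viability by MTT. Mean ± SEM of 4 independent experiments run in triplicate or quadruplicate, ANOVA with Dunnett test.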

[11] = test system: SH-SY5Y; assay: Neuroprotective activity against 6-OHDA-induced toxicity in human SH-SY5Y cells assessed as reduction in ROS production by DCFH-DA staining based assay; format: functional, cell-based; conditions: dose 0.1-10 µM
How it was run: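 SH-SY5Y cells loaded with DCFH-DA (5 μM, 30 min) and washed. Pretreated 1 h with compound (0.1-10 μM), then 6-OHDA 55 μM. Fluorescence (ex 485/em 535 nm) read at 1 h or 24 h and expressed as % inhibition of 6-OHDA-induced ROS. 4 independent experiments.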

[12] = test system: SH-SY5Y; assay: Neuroprotective activity against glutamate-induced toxicity in human SH-SY5Y cells assessed as cell viability at 10 uM pretreated for 1 hr followed by glutamate challenge measured after 24 hrs by MTT assay; format: functional; conditions: time 25 hrs, read-out: Activity
How it was run: (§2)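 SH-SY5Y cells attached 24 h, then pretreated 1 h with compound (0.1-10 μM) before glutamate 50 mM for 24 h. Viability by MTT. Morphology under phase-contrast microscope, scored by the USP 28 grade scale (0-4). Mean ± SEM of 4 independent experiments run in triplicate or quadruplicate, ANOVA with Dunnett test.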

[13] = test system: SH-SY5Y; assay: Neuroprotective activity against glutamate-induced toxicity in human SH-SY5Y cells assessed as reduction in ROS production measured after 24 hrs by DCFH-DA staining based assay; format: functional, cell-based; conditions: dose 0.1-10 µM
How it was run: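 Human SH-SY5Y neuroblastoma cells were preloaded with DCFH-DA (5 μM, 30 min) and washed in PBS. They were then pretreated for 1 h with compound (0.1-10 μM; DMSO stock diluted in PBS, final DMSO <0.01%) and challenged with glutamate (50 mM). Fluorescence (ex 485/em 535 nm) was read at 24 h and expressed as % inhibition of glutamate-induced ROS. Data are mean ± SEM of 4 experiments run in triplicate or quadruplicate.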

[14] = test system: SH-SY5Y; assay: Neuroprotective activity against glutamate-induced toxicity in human SH-SY5Y cells assessed as reduction in cell rounding at 10 uM pretreated for 1 hr followed by glutamate challenge measured after 24 hrs by phase-contrast light microscopic analysis; format: functional, cell-based; conditions: time 25.0 hrs; how it was run: as §2
[15] = test system: SH-SY5Y; assay: Neuroprotective activity against glutamate-induced toxicity in human SH-SY5Y cells assessed as reduction in cell detachment at 10 uM pretreated for 1 hr followed by glutamate challenge measured after 24 hrs by phase-contrast light microscopic analysis; format: functional, cell-based; conditions: time 25.0 hrs; how it was run: as §2
[16] = test system: SH-SY5Y; assay: Neuroprotective activity against glutamate-induced toxicity in human SH-SY5Y cells assessed as reduction in G0/G1 phase cells at 10 uM pretreated for 1 hr followed by glutamate challenge measured after 24 hrs by propidium staining based flow cytometry; format: functional, cell-based; conditions: time 25.0 hrs
How it was run: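 SH-SY5Y cells (2.5 x 10⁵ cells/mL) pretreated 1 h with compound, then given glutamate 50 mM for 24 h. Cells fixed in 70% ethanol (30 min, 4 °C), held at -20 °C for at least 24 h, stained with propidium iodide. Flow cytometry on at least 1x10⁴ cells, cell-cycle phases and sub-G₀/G₁ fraction quantified. 4 independent experiments.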

[17] = test system: SH-SY5Y; assay: Neuroprotective activity against 6-OHDA-induced toxicity in human SH-SY5Y cells assessed as reduction in condensed and fragmented nuclei at 0.1 uM pretreated for 1 hr followed by 6-OHDA challenge measured after 2 hrs by DAPI staining based assay relative to control; format: functional, cell-based; conditions: time 3.0 hrs

For CCCN(CCC)/C(C)=N/C1=Nc2ccccc2CS1, the MEC [1] was 0.1 µM, the Activity [2] was 20% and the Activity [3] was >20%. The inhibition in vivo at 50 µM [4] was 15.9%, the Activity [5] was “Active” and the Activity [6] was “Active”. For the same compound, the Activity [7] was “Active”, the viability reduction at 24 h, 10 µM [8] was 10% and the Efficacy [9] was 0.1 µM. For the same compound, the Activity [10] was “Active”, the Activity [11] was “Dose-Dependent Effect” and the viability at 10 µM [12] was 65%. The Activity [13] was “Dose-Dependent Effect”, the Activity [14] was “Active” and the Activity [15] was “Active”. For the same compound, the Activity [16] was “Active” and the Activity [17] was “Active”.

With CCN(CC)/C(C)=N/C1=Nc2ccccc2CS1 the MEC [1] was 0.1 µM, the Activity [2] was 20% and the Activity [3] was >20%. The inhibition in vivo at 50 µM [4] was 51.9%, the Activity [5] was “Active” and the Activity [6] was “Active”. The Activity [7] was “Active”, the viability reduction at 24 h, 10 µM [8] was 10% and the Efficacy [9] was 0.1 µM. The Activity [10] was “Active”, the Activity [11] was “Dose-Dependent Effect” and the viability at 10 µM [12] was 65%. For the same compound, the Activity [13] was “Dose-Dependent Effect”, the Activity [14] was “Active” and the Activity [15] was “Active”. The Activity [16] was “Active” and the Activity [17] was “Active”.
